Bioassay records (PubChem)
NR2E3 ag-1 = NR2E3 agonists in two-hybrid cells, primary screen, cell-based, luminescence, CHO-S, Gal4-NCOR/VP16-NR2E3; Photoreceptor-specific nuclear receptor (Homo sapiens), Q9Y5X4; luciferase; inhibition of corepressor binding, % at 3.98 µM; 0.35% of 360,000 active;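 active = inhibition above the mean of all tested compounds plus 3 SD, cut at about 70% in these data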;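 also: 0% = DMSO with NR2E3 transfected cells and 100% = cells lacking NR2E3 construct; higher means lower luciferase signal from less NR2E3 corepressor binding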
Target sequence (Q9Y5X4 whole entry, looked up, the tested form may be a part): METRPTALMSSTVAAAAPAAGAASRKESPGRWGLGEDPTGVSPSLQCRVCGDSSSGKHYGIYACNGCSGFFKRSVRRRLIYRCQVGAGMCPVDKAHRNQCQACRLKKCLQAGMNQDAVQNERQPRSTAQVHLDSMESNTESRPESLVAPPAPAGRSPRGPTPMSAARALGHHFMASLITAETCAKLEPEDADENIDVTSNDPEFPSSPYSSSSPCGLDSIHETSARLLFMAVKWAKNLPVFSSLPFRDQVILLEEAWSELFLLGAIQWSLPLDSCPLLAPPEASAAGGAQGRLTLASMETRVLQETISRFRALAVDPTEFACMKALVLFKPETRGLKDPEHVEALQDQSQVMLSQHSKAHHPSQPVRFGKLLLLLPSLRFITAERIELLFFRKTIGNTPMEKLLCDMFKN
TROY signal inh = inhibitors of TROY-driven NF-kB signaling, primary screen, Q293 LMP1-TROYcd cells, NF-kB luciferase, uHTS; Q293 LMP1-TROYcd NF-kB luciferase reporter, 4 h; inhibition, % at 10 µM; 0.98% of 360,000 active; AID 1347056, 2019;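 active = compounds whose plate-normalised and pattern-corrected inhibition of the luciferase reporter signal at the single screening dose is 50% or more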
HIF act = HIF pathway transcriptional activators, primary screen, cell-based, U2OS HRE-luciferase, luminescence | U2OS HRE-luciferase reporter; normalized: DMSO 0%, desferrioxamine 100% | activation, % at 7.5 µM (by protocol) | 0.32% of 300,000 active | AID 1910, 2009;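 active = mean activation of at least 10% of the iron chelator positive control signal, with at least half of replicates also reaching 10%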
LMP1 NFkB inh = EBV LMP1-driven NF-kappaB luciferase reporter inhibitors, primary screen, cell-based, luminescence, single point; LMP1-induced NF-kappaB luciferase reporter cells; inhibition, % at 12.5 µM; 0.69% of 350,000 active; in the data active = inhibition above about 41%;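 also: 0% = neutral control wells and 100% = reference inhibitor control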
NR2E3 ag-2 = inhibitors of NR2E3-RetCOR corepressor binding, primary screen, NR2E3 agonist project, biochemical, TR-FRET, GST-NR2E3, biotin-RetCOR; 0.12% of 320,000 active; 1536-well; inhibition of corepressor binding, % at 4.78 µM; Photoreceptor-specific nuclear receptor (Homo sapiens), Q9Y5X4;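 active = percent inhibition above the cutoff of mean plus 3 SD of all tested compounds, set per screening campaign, cut at about 20% in these data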;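 also: 0% = DMSO wells and 100% = biotin wells as full block of FRET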
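System: GST-tagged NR2E3 plus biotinylated RetCOR corepressor; Amount: 1.35 nM GST-tagged NR2E3 final; Dosing: single nominal compound dose of 4.8 µM; Schedule: 5 h incubation at 4 °C; Technique: TR-FRET with europium anti-GST and streptavidin-D2, 340 nm excitation; Controls: biotin wells as high control, 0.6% DMSO wells as low control.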
* = called active by the depositor; x = no result given. Most compounds without a hit are left out; they make up all but 2% or so of the library.

SMILES	NR2E3 ag-1	TROY signal inh	HIF act	LMP1 NFkB inh	NR2E3 ag-2
CSc1ccc(/C=N/Nc2ccc(Cl)c(C(=O)O)c2)cc1	-195.6	-9.9	174.2*	-19.7	-1.2
COc1ccc(Nc2ncnc3c2c(C)c(C)n3CCCN(C)C)cc1	-6.0	54.5*	2.0	-3.8	-1.2
O=C(Cn1cnc([N+](=O)[O-])c1)Nc1ccc(Cl)cc1Cl	2.4	-23.4	x	-0.6	x
COc1ccccc1/C=N/Nc1cc(C)nc(N2CCOCC2)n1	-0.3	7.3	-0.2	-8.2	4.2
O=Cc1cc(OCc2ccccc2)ccc1[B-](F)(F)F	-15.0	-8.0	x	55.0*	x
CN(C)C(=O)c1cc(Cl)ccc1Sc1cc(Cl)ccc1Cl	-5.4	-32.9	-0.3	-18.5	-1.6
Cc1nc2ccccn2c1C(=O)Nc1ccc2c(c1)OCCO2	-16.4	67.5*	-1.0	24.7	2.0
CCCCN=C1NN=C(c2ccc3c(c2)OCCO3)CS1	-106.8	61.7*	-0.2	19.8	-1.7
CN1/C(=C\C(=O)COc2ccc3c(c2)OCO3)C(C)(C)c2ccccc21	-13.7	69.0*	1.1	14.0	0.4
COc1ccc(N=Cc2sc3ccccc3c2Cl)cc1	-47.6	67.0*	1.7	-22.0	5.9
COc1ccc(OC)c(N/C=C/C(=O)c2ccccc2)c1	9.4	80.7*	-1.9	72.2*	1.5
O=C(/C=C/c1ccccc1)Nc1cccc(C(=O)O)c1	-166.7	-21.1	-8.0	80.2*	0.2
Nc1c(C(=O)NCc2ccco2)c2nc3ccccc3nc2n1CCc1ccc(F)cc1	-7.2	64.3*	0.0	2.2	1.0
COCc1cc(CN2CCCC2)c(O)c2ncccc12	-2.2	2.6	-0.1	12.8	0.5
CCN(c1ccccc1)S(=O)(=O)c1ccc(NC(=O)c2nc(S(C)(=O)=O)ncc2Cl)cc1	9.8	70.4*	0.7	2.4	-5.4
O=C(c1ccco1)N1CCN(S(=O)(=O)/C=C/c2ccccc2)CC1	-0.2	6.0	-0.3	49.2*	0.8
Nc1ccn(C2OC(COC(=O)C34CC5CC(CC(C5)C3)C4)C(O)C2O)c(=O)n1 (configuration not stated)	1.3	-3.5	x	-0.2	x
COc1ccc(C(=O)/C(=C\c2ccco2)N2C=CC=CC2=C(C#N)C#N)cc1	-15.2	-8.8	-7.1	10.2	-0.5
O=C(CSc1nc2ccccc2s1)N/N=C/c1ccccc1C(=O)O	5.6	82.3*	-0.4	-11.3	4.3
O=C(/C=C/c1ccccc1)Nc1cc(NC(=O)/C=C/c2ccccc2)cc(C(=O)O)c1	-8.4	-4.0	-2.1	7.9	x
CN1CCc2c(sc(/N=C/c3cc(Cl)ccc3O)c2C#N)C1	-32.8	74.5*	2.0	-34.0	-1.5
Cc1ccc(OCCN2CCC2(C)C(=O)Nc2ccc3c(c2)OCCO3)cc1 (configuration not stated)	1.4	-11.3	x	x	x
CC(=O)NC(CCS(C)(=O)=O)C(=O)Nc1c(C)cccc1C (configuration not stated)	-15.9	-5.5	-0.3	2.9	-0.4
Cc1ccc(S(=O)(=O)N2CCCCC2)cc1C(=O)OC(C)C(=O)NCC1CCCCC1 (configuration not stated)	-19.5	2.2	x	4.3	x
COc1cccc(/C=N/Nc2ncnc3scc(-c4ccccc4)c23)c1O	-4.8	43.6	104.8*	80.6*	0.2
CN(C)c1c([N+](=O)[O-])cc(N2C(=O)C=CC2=O)cc1[N+](=O)[O-]	-26.5	19.0	x	-0.7	x
O=C(CNc1ccc(C(F)(F)F)cc1)Nc1cccc(S(=O)(=O)N2CCCC2)c1	-30.1	20.4	x	-0.9	1.4
